Compounds with a hit are over-represented: about 9.4% of the library has one in this group of screens.
SKKanGAS inh – blocks kanamycin growth of S. pyogenes SKKanGAS strain. actives 1.3% (n = 300,000). inhibition, % at 7.5 µM. BacTiter-Glo, 6 h;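 active = mean replicate score, as percent of positive control median, at least 50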;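 note: strain carries kanamycin resistance gene driven by streptokinase promoter and grows in 40 µg/ml kanamycin; loss of luminescence reflects streptokinase promoter inhibition or plain growth inhibition; 0% = median of DMSO wells and 100% = positive control at its reference dose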
Mdm2 MdmX PPI – disrupts the human Mdm2-MdmX interaction. SaOS-2 split-luciferase Mdm2/MdmX complementation, luminescence. inhibition, % at 8 µM. actives 3% (n = 330,000);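 active = inhibition of at least 50% at 8 µM in the primary screen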
Target sequence (O15151 whole entry, looked up): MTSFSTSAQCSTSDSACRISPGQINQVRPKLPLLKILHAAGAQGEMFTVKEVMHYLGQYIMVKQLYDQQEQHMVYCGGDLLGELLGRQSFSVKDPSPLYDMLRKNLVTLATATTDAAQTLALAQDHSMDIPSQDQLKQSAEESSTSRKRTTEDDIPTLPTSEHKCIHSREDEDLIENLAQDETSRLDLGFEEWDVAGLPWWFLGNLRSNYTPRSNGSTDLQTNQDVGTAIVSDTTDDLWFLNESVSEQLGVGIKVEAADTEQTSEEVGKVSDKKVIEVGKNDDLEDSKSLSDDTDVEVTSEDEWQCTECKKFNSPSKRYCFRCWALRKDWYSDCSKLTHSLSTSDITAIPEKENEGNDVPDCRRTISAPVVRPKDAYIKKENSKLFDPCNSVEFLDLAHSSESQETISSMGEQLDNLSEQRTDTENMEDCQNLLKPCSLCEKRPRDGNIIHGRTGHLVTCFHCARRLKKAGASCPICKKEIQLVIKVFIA
Target sequence (Q00987 whole entry, looked up): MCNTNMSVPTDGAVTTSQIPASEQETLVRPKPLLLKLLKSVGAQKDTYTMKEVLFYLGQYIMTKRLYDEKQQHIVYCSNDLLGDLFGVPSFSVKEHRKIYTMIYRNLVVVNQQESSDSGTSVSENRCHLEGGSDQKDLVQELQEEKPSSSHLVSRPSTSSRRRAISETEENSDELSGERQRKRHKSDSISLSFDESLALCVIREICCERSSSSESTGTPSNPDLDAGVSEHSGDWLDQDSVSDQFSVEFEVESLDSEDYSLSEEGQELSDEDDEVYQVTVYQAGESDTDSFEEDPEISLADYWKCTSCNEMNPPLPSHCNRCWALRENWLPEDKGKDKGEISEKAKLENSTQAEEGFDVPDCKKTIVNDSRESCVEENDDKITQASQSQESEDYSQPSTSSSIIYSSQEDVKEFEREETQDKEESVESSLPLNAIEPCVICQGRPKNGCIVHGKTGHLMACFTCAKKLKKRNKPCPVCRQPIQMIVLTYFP
T cruzi repl – T. cruzi replication inhibition | T. cruzi beta-gal in NIH3T3, luminescence, 90 h | inhibition, % (test concentration not listed) | actives 1.4% (n = 300,000) | AID 1885;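 active = mean inhibition across valid replicates above about 55%, limit read from the data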;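 note: signal also drops with host cell toxicity which is not excluded here; 0% = plate median of DMSO wells and 100% = zero luminescence signal; higher percent means less beta-gal luminescence so fewer parasites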
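System: NIH/3T3 fibroblasts plus reporter T. cruzi. Medium: DMEM plus 2% FBS. Probe or stimulus: 5000 reporter trypomastigotes per well. Compound: single 50 nL compound addition per well in DMSO. Incubation: co-culture of at least 90 h after 3 h attachment. Detection: GalScreen β-gal luminescence, detergent lysis, 60 min. Evaluation: parasite load inhibition, %.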
Beta apoptosis – blocks beta cell apoptosis; protection from apoptosis, % (no concentration beside the values); actives 0.8% (n = 300,000); INS-1E cytokine-induced death, ATP luminescence, 48 h; percent of positive-control rescue, neutral wells zero;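 active = Every replicate reaches about 75%, or at least half do and their mean reaches it too, limit read from the data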;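 note: 0% = cytokine-treated negative control wells and 100% = positive control rescue; higher means more ATP so stronger rescue from cytokine killing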
Lmaj promast – Leishmania major promastigote growth inhibition. Leishmania major promastigotes, resazurin fluorescence viability. inhibition, % at 10 µM. actives 9% (n = 200,000); in the data active = inhibition above about 50%;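 note: promastigotes grown with compound for 44 hours at 28 °C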
CSC inhib – blocks cancer stem cells; cancer stem cell-like cells viability, luminescence; inhibition, % at 7.5 µM; actives 1.1% (n = 300,000); AID 2717; in the data active = inhibition above about 75%; tested in HMLE shEcad cells
* marks the source's active call; other numbers are inactive results; ? = inconclusive; · = not tested or not shown.

SMILES | SKKanGAS inh | Mdm2 MdmX PPI | T cruzi repl | Beta apoptosis | Lmaj promast | CSC inhib
OCCN1CCN(C(c2cccs2)c2ccc3cccnc3c2O)CC1 (stereo not given) | · | · | · | · | 53* | ·
Cc1cc(NC(=O)c2coc(=O)c(Br)c2)ccc1C(C)C | -4 | 23 | -27 | -3 | · | 17
Cc1ccc(NC(=O)c2cc(-c3ccccc3)n[nH]2)cc1 | 0 | 3 | -7 | -19 | · | -9
CC(c1nnnn1C1CCCCC1)N(Cc1ccccc1)Cc1cccnc1 (stereo not given) | 1 | 22 | 38 | 1 | 92* | -18
O=C(NC12CC3CC(CC(C3)C1)C2)c1ccc(-c2ccccc2Cl)o1 | 39 | -104 | ? | 16 | 31 | 125*
Cc1cc(Cl)c(S(=O)(=O)Nc2ccc3c(c2)OCCO3)cc1OCC(=O)NC1CCCCC1 | -2 | 23 | 13 | 3 | 99* | -15
COc1ccc(Cl)cc1NC(=O)CCc1nc(-c2ccccc2F)no1 | 0 | 27 | -1 | -10 | 4 | -9
COc1cccc(NC(=S)NC2CC(C)(C)NC(C)(C)C2)c1 | 3 | 16 | -9 | 0 | 1 | 7
Cc1ccc2nc(Cl)c3cc(C(=O)N(CCN(C)C)Cc4ccco4)sc3c2c1 | 2 | 40 | 56* | -1 | 65* | 93*
O=C(N/N=C/c1ccncc1)c1ccccc1OCc1ccc(Br)cc1 | -12 | 10 | 71* | 8 | 100* | 49
O=C1/C(=C/c2ccncc2)CCC/C1=C\c1ccncc1 | 11 | · | 14 | · | 101* | ·
CCC(C)Sc1cccc(-c2nc3cc(C)ccn3c2NC2CCCCC2)c1 (stereo not given) | · | 28 | · | · | · | ·
COc1ccc(Nc2nc(NCC3CCCO3)c3ccccc3n2)c(OC)c1 (stereo not given) | -9 | 30 | 68* | 19 | 100* | -14
O=C(Nc1ccnn1C1CCN(Cc2ccc(CO)o2)CC1)c1ccc2c(c1)OCO2 | -4 | 15 | -8 | -5 | · | -13
CC(C)(C)c1csc(NC(=O)c2ccc(Cl)s2)n1 | 48 | 27 | 12 | 20 | 23 | 43
COc1cccc(/C(C#N)=C/c2c(-c3ccc(Cl)cc3)nc3c(C)cccn23)c1 | -10 | 16 | 14 | 6 | 67* | 21
O=C1C=C(c2cccc(Cl)c2O)C[C@@H](c2ccc(Cl)cc2)C1 | · | 1 | · | -1 | · | 33
CCOC(=O)N1CCN(C(=O)c2ccc3c(=O)n(-c4ccc(OC)cc4OC)c(=S)[nH]c3c2)CC1 | 11 | 10 | 3 | -2 | -5 | -5
Cc1nn(C(C)C)c(C)c1CN1CCCC(C(=O)c2cccc(OC(C)C)c2)C1 (stereo not given) | -9 | 4 | 49 | 5 | 20 | 5
CCOc1cc(/C=N/NC(=O)c2cc(-c3cccc(OC)c3)nc3ccccc23)ccc1O | 8 | -8 | 26 | 99* | · | 6
O=C(Nc1ccccc1)c1cc(S(=O)(=O)NCc2ccncc2)ccc1Cl | -2 | 26 | -38 | 50 | · | 35
O=C(CN(C(=O)CCC(=O)Nc1nccs1)C1CCCC1)NCc1ccc2c(c1)OCO2 | -9 | -6 | -8 | · | -5 | -1
O=C(Oc1ccc(N2C(=O)C3C4CCC(C4)C3C2=O)cc1)c1ccco1 (stereo not given) | 7 | -3 | -4 | 3 | · | -12
CCCCCCCn1c(=N)n(CC(O)c2ccco2)c2ccccc21 (stereo not given) | 5 | · | 28 | 7 | 82* | 1
CN(C)Cc1nc2ccccc2c(=O)n1Cc1nc(-c2cccc([N+](=O)[O-])c2)cs1 | 16 | 35 | 37 | 6 | 52* | 24
SMILES | SKKanGAS inh | Mdm2 MdmX PPI | T cruzi repl | Beta apoptosis | Lmaj promast | CSC inhib
COc1ccc(C(=O)C[n+]2ccc3c(c2)nc(-c2ccc(OC)cc2OC)n3C)cc1 | 7 | 19 | 40 | 1 | 87* | -36
CSc1cccc(NC(=S)N2CCC(N(C)C3CCCCC3)CC2)c1 | -21 | 16 | 13 | -8 | 88* | ·
O=C(Nc1ccc2c(c1)OCO2)c1cc(C2CC2)on1 | -5 | -66 | -8 | 7 | 52* | 98*
CC1CCc2c(sc(NC(=O)CCCn3cnc([N+](=O)[O-])n3)c2C(N)=O)C1 (stereo not given) | -4 | 6 | 53 | -1 | 92* | -6
CCc1cccc(CC)c1NC(=O)/C(C#N)=C/c1ccccc1C(F)(F)F | 11 | 45 | 9 | 6 | 97* | 68
COc1ccc(C2=NOC(C(=O)N3CCN(C(=O)c4ccco4)CC3)C2)cc1OC (stereo not given) | 1 | 17 | -16 | -4 | · | 8
COc1ccccc1/C=[N+](\[O-])C1SC(=S)N(C)C1(C)C (stereo not given) | 1 | 14 | 0 | -6 | · | -3
CC(C)CCNC(=O)CN(C(=O)CCC(=O)Nc1ccccn1)c1ccc(F)c(Cl)c1 | -12 | 28 | 1 | -1 | 95* | -8
CCN(Cc1cc2ccccc2[nH]c1=O)C(=O)C1CCCCC1 | 1 | 11 | 3 | 1 | 2 | 2
C=CCN(C(=O)c1csnn1)C(C(=O)NCc1ccc(F)cc1)c1ccccc1F (stereo not given) | -4 | 17 | 7 | -5 | · | -8
COc1ccc(S(=O)(=O)Nc2cccc(Cl)c2)cc1OC | -6 | 17 | 1 | 0 | 11 | -9
Cc1cc(NC(=O)CCC(=O)N(Cc2cccs2)C(C(=O)NC2CCCC2)c2ccccc2)no1 (stereo not given) | 1 | 12 | 17 | -2 | 94* | -9
COc1ccc2[nH]c(C(=O)O)c(CCN3C(=O)c4cccc([N+](=O)[O-])c4C3=O)c2c1 | -4 | 9 | -5 | 0 | · | -9
Nc1cc(-c2cccc(Br)c2)nn1Cc1ccccc1 | -13 | -2 | 12 | -15 | 3 | ·
COc1ccc(NC(=O)CN(C)C(=O)c2c(C)nn(Cc3ccccc3)c2C)cc1 | -1 | 5 | 5 | 0 | · | 0
CC(C)Oc1cccc(C(=O)C2CCCN(Cc3cnn(C(C)C)c3)C2)c1 (stereo not given) | -14 | -14 | 78* | · | 85* | 6
C=CCN(c1ccc(C(=O)Nc2ccc(C)cc2)cc1)S(C)(=O)=O | 2 | 21 | 2 | 0 | 3 | -6
O=S(=O)(c1ccccc1)N(CC(O)Cn1c2ccccc2c2ccccc21)c1ccccc1 (stereo not given) | 43 | 43 | 35 | · | 100* | 95*
CCCCn1c(/C=N/Nc2nc3ccccc3[nH]2)nc2ccccc21 | 95* | 47 | 39 | 76* | 100* | ·
CN(C)S(=O)(=O)Oc1cc(Cl)ccc1C(=O)Nc1ccc(F)cc1F | 4 | 5 | -13 | · | 0 | 2
CC1CCN(CC(O)COc2ccc(OCC(O)CN3CCC(C)CC3)cc2)CC1 (stereo not given) | 3 | -11 | 4 | -2 | · | 2
CCOc1ccccc1CNCc1ccc(C(=O)O)cc1 | -4 | 10 | -9 | -2 | 6 | -8
Cc1c(CCC(=O)O)c(=O)oc2cc3occ(-c4ccc(Cl)cc4)c3cc12 | 63* | 31 | 2 | 10 | · | -5
Cc1cc(Br)c2c(c1)/C(=C/C(=O)c1cccs1)C(=O)N2 | -2 | 21 | 58* | 8 | 100* | 9
CC(C)C(=O)NNC(=O)c1ccccn1 | -1 | 7 | -2 | 0 | -2 | -14
COc1ccc(-c2sc3ccccc3c2C#CC2(O)CCCCC2)cc1 | 101* | · | 31 | -4 | · | 89*
O=C(CNC(=O)c1ccc(S(=O)(=O)N2CCCC2)cc1)N/N=C/c1c(Cl)cccc1Cl | -10 | 22 | -2 | 4 | 83* | -4
CCOC(=O)c1nc(-c2ccccc2)sc1C(C)=O | -5 | 4 | 0 | -3 | · | -12
Cc1cccc(Sc2c([N+](=O)[O-])ncn2C)c1 | -2 | -10 | 8 | -19 | 93* | 8

Compound activity: PubChem, several laboratories
